Data published in ChEMBL document CHEMBL3351384, “Synthesis of pyrazoline-thiazolidinone hybrids with trypanocidal activity” (Eur J Med Chem, 2014).
Values after ≈ are worked out from the molar mass of the structure shown.

Experiments:
[1] = test system: Trypanosoma brucei gambiense; assay: Anti-trypanosomal activity against Trypanosoma brucei gambiense Feo bloodstream forms assessed as inhibition of parasite growth rate at 1 ug/mL after 72 hrs by resazurin assay; assay type: functional; settings: read-out: GI
Procedure, shortened: (§1)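 Fixed-concentration screen of bloodstream-form Feo parasites, 10⁴ cells per well, cultured in HMI9 with 10% FCS at 37 °C, 5% CO2. Most compounds tested at 50, 10 and 1; some at 100, 20 and 2. Growth measured by resazurin fluorescence at 530 nm. Percent inhibition calculated against untreated wells.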

[2] = test system: Trypanosoma brucei gambiense; assay: Anti-trypanosomal activity against Trypanosoma brucei gambiense Feo bloodstream forms assessed as inhibition of parasite growth rate at 10 ug/mL after 72 hrs by resazurin assay; assay type: functional; settings: read-out: GI; procedure, shortened: as §1
[3] = test system: Trypanosoma brucei gambiense; assay: Anti-trypanosomal activity against Trypanosoma brucei gambiense Feo bloodstream forms assessed as inhibition of parasite growth rate at 50 ug/mL after 72 hrs by resazurin assay; assay type: functional; settings: read-out: GI; procedure, shortened: as §1
[4] = Selectivity index, ratio of CC50 for rat L6 cells to IC50 for Trypanosoma brucei gambiense Feo; assay type: functional
Procedure, shortened: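 Computed as CC50 (L-6 cells, resazurin) divided by IC50 (T. b. gambiense Feo bloodstream forms, resazurin). Both values are means of three independent experiments.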

[5] = test system: Trypanosoma brucei gambiense; assay: Anti-trypanosomal activity against Trypanosoma brucei gambiense Feo bloodstream forms assessed as inhibition of parasite growth rate after 72 hrs by resazurin assay; assay type: functional, organism-based
Procedure, shortened: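 Bloodstream-form Feo parasites in HMI9 with 10% FCS, 37 °C, 5% CO2. Log-phase cells harvested at 3000 × g and used at once. 10⁴ cells per well, with or without inhibitor (stocks in DMSO). Resazurin added and fluorescence read at 530 nm. Inhibition taken against drug-free wells. IC50 from dose–response curves ranging down to 10 ng/ml. Mean ± SD of three independent experiments.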

[6] = Cytotoxicity against rat L6 cells after 5 days by resazurin assay; assay type: cell-based
Procedure, shortened: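 Rat myoblast L-6 cells in RPMI with 25 mM HEPES pH 7.3 and 10% fetal calf serum, 37 °C, 5% CO2. Compounds from DMSO stocks, final DMSO below 1%. Controls received DMSO only. Viability by resazurin conversion, fluorescence at 530 nm excitation and 590 nm emission after a further 4 h. CC50 is the mean ± SD of three independent experiments.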

Trypanosoma cruzi = assay: Anti-trypanosomal activity against Trypanosoma cruzi Y; assay type: functional, organism-based
[7] = test system: Trypanosoma brucei brucei; assay: Anti-trypanosomal activity against Trypanosoma brucei brucei; assay type: functional, organism-based
[8] = test system: Trypanosoma brucei rhodesiense; assay: Anti-trypanosomal activity against Trypanosoma brucei rhodesiense; assay type: functional, organism-based
[9] = test system: Trypanosoma brucei gambiense; assay: Potency index, ratio of IC50 for nifurtimox to IC50 for test compound against Trypanosoma brucei gambiense Feo bloodstream forms assessed as inhibition of parasite growth rate after 72 hrs by resazurin assay; assay type: functional
[10] = test system: Trypanosoma brucei gambiense; assay: Anti-trypanosomal activity against Trypanosoma brucei gambiense Feo bloodstream forms assessed as inhibition of parasite growth rate at 100 ug/mL after 72 hrs by resazurin assay; assay type: functional; settings: read-out: GI; procedure, shortened: as §1
[11] = test system: Trypanosoma brucei gambiense; assay: Anti-trypanosomal activity against Trypanosoma brucei gambiense Feo bloodstream forms assessed as inhibition of parasite growth rate at 2 ug/mL after 72 hrs by resazurin assay; assay type: functional; settings: read-out: GI; procedure, shortened: as §1
[12] = test system: Trypanosoma brucei gambiense; assay: Anti-trypanosomal activity against Trypanosoma brucei gambiense Feo bloodstream forms assessed as inhibition of parasite growth rate at 20 ug/mL after 72 hrs by resazurin assay; assay type: functional; settings: read-out: GI; procedure, shortened: as §1

SMILES | inhibition of growth at 1 µg/mL [1] [%] | inhibition of growth at 10 µg/mL [2] [%] | inhibition of growth at 50 µg/mL [3] [%] | IC50 [5] [µM] | also measured
O=C1/C(=C/N2N=C(c3ccc4ccccc4c3)CC2c2ccc(Cl)cc2)SC(=S)N1Cc1ccco1 (configuration not stated) | 29 | 45.3 | 59.6 | – | –
COc1ccc(C2CC(c3ccc4ccccc4c3)=NN2/C=C2\SC(=S)N(c3cccc(OC(C)=O)c3)C2=O)cc1 (configuration not stated) | 87.6 | 95.8 | 94.7 | 1.2 | Ratio CC50/IC50 [4]: >143.8; CC50 at 120 h [6]: > 172 µM
COc1ccc(C2CC(c3ccccc3)=NN2C(=O)CN/C=C2\SC(=S)N(C)C2=O)cc1 (configuration not stated) | 62.3 | 96.5 | 96.1 | 4.6 | –
COc1ccc(C2CC(c3ccc4ccccc4c3)=NN2/C=C2\SC(=O)NC2=S)cc1 (configuration not stated) | 19.7 | 74.7 | 87.2 | 18.6 | –
CCC1SC(N/N=C/CSc2ccccc2)=NC1=O (configuration not stated) | – | – | – | – | IC50 (Trypanosoma cruzi): 0.3 µM
COc1ccc(C2=NN(/C=C3\SC(=S)N(c4ccc(C)cc4)C3=O)C(c3ccc(OC)cc3)C2)cc1 (configuration not stated) | 44.5 | 55.5 | 23.1 | – | –
COc1ccc(C2CC(c3ccccc3)=NN2C2=NC(=O)S/C2=C\c2ccc([N+](=O)[O-])cc2)cc1 (configuration not stated) | – | – | – | – | IC50 [7]: 3.01 µg/mL (≈ 6.21 µM)
CC1=NN(C2=NC(=O)CS2)C(c2ccccc2)C1 (configuration not stated) | – | – | – | – | IC50 [8]: 12 µg/mL (≈ 46.3 µM)
O=C1NC(=S)S/C1=C\N1N=C(c2ccc3ccccc3c2)CC1c1ccc(F)cc1 (configuration not stated) | 19.9 | 85 | 85.4 | 13.2 | –
CN1C(=O)/C(=C/NCC(=O)N2N=C(c3ccc4ccccc4c3)CC2c2ccc(Cl)cc2)SC1=S (configuration not stated) | 52 | 86.9 | 93.5 | 2.1 | –
CC(=O)Oc1cccc(N2C(=O)/C(=C/N3N=C(c4ccc5ccccc5c4)CC3c3ccc(Cl)cc3)SC2=S)c1 (configuration not stated) | 66.7 | 89.9 | 90.6 | 16.5 | –
CC(=O)Oc1cccc(N2C(=O)/C(=C/N3N=C(c4ccccc4)CC3c3ccc(Cl)cc3)SC2=S)c1 (configuration not stated) | 42.1 | 91.4 | 90.3 | 1.9 | –
COc1ccc(C2=NN(/C=C3\SC(=S)N(c4cccc(OC(C)=O)c4)C3=O)C(c3ccccc3O)C2)cc1 (configuration not stated) | 90.1 | 91.7 | 89.5 | 0.7 | Ratio CC50/IC50 [4]: 57.1; Ratio IC50 [9]: 6; CC50 at 120 h [6]: 40 µM
COc1ccc(C2CC(c3ccc4ccccc4c3)=NN2/C=C2\SC(=S)N(Cc3ccco3)C2=O)cc1 (configuration not stated) | 19.4 | 32.1 | 54.6 | – | –
COc1ccc(C2CC(c3ccc4ccccc4c3)=NN2/C=C2\SC(=S)N(C)C2=O)cc1 (configuration not stated) | 97.2 | 97.2 | 97.1 | 0.6 | Ratio CC50/IC50 [4]: 292; Ratio IC50 [9]: 6; CC50 at 120 h [6]: 175 µM
CC1CS(=O)(=O)CCN1/N=C/c1ccc([N+](=O)[O-])o1 (configuration not stated) [NIFURTIMOX] | – | – | – | 4.4 | Ratio CC50/IC50 [4]: 17.8; CC50 at 120 h [6]: 78.2 µM

SMILES | inhibition of growth at 1 µg/mL [1] [%] | inhibition of growth at 10 µg/mL [2] [%] | inhibition of growth at 50 µg/mL [3] [%] | IC50 [5] [µM] | also measured
CN1C(=O)/C(=C/N2N=C(c3ccc4ccccc4c3)CC2c2ccc(Cl)cc2)SC1=S (configuration not stated) | 97.1 | 97.2 | 97 | > 1 | CC50 at 120 h [6]: 154 µM
COc1ccc(C2=NN(/C=C3\SC(=S)N(Cc4ccco4)C3=O)C(c3ccc(OC)cc3)C2)cc1 (configuration not stated) | 38.7 | 48.2 | 12.8 | > 98.9 | –
COc1ccc(C2CC(c3ccccc3)=NN2/C=C2\SC(=S)N(c3ccc(C)cc3)C2=O)cc1 (configuration not stated) | 52.5 | 69.2 | 17.8 | 1.5 | –
O=C1NC(=S)/C(=C/N2N=C(c3ccccc3)CC2c2ccccc2O)S1 (configuration not stated) | 61 | 93.3 | 85.8 | 3.5 | –
COc1ccc(C2CC(c3ccccc3)=NN2/C=C2\SC(=S)N(c3cccc(OC(C)=O)c3)C2=O)cc1 (configuration not stated) | 79.3 | 97.5 | 97.2 | 10.8 | –
CN1C(=O)/C(=C/N2N=C(c3ccccc3)CC2c2ccc(Cl)cc2)SC1=S (configuration not stated) | – | – | – | – | inhibition of growth at 100 µg/mL [10]: 56%; inhibition of growth at 2 µg/mL [11]: 8.2%; inhibition of growth at 20 µg/mL [12]: 42%
CC(=O)Oc1cccc(N2C(=O)/C(=C/N3N=C(c4ccccc4)CC3c3ccccc3O)SC2=S)c1 (configuration not stated) | 83.1 | 93.8 | 90.9 | 1.1 | Ratio CC50/IC50 [4]: 12.4; CC50 at 120 h [6]: 13.6 µM
Cc1ccc(N2C(=O)/C(=C/N3N=C(c4ccc5ccccc5c4)CC3c3ccc(Cl)cc3)SC2=S)cc1 (configuration not stated) | 27.6 | 59.4 | 41.7 | 21.7 | –
CN1C(=O)/C(=C/NCC(=O)N2N=C(c3ccc4ccccc4c3)CC2c2ccc(F)cc2)SC1=S (configuration not stated) | 46.6 | 94.8 | 95.6 | 1.5 | –
COc1ccc(C2CC(c3ccccc3)=NN2/C=C2\SC(=S)NC2=O)cc1 (configuration not stated) | 21.9 | 92.3 | 91.5 | 14.7 | –
Cc1ccc(N2C(=O)/C(=C/N3N=C(c4ccccc4)CC3c3ccc(N(C)C)cc3)SC2=S)cc1 (configuration not stated) | 39.8 | 51.9 | 5.8 | > 20.1 | –
CN(C)c1ccc(C2CC(c3ccccc3)=NN2/C=C2\SC(=S)NC2=O)cc1 (configuration not stated) | 30.2 | 76.2 | 74 | 10.5 | –
CC(=O)Oc1cccc(N2C(=O)/C(=C/N3N=C(c4ccccc4)CC3c3ccc(N(C)C)cc3)SC2=S)c1 (configuration not stated) | 53.1 | 84.9 | 81.6 | 1.2 | Ratio CC50/IC50 [4]: >153.6; CC50 at 120 h [6]: > 184 µM
COc1ccc(C2=NN(/C=C3\SC(=S)N(c4ccc(C)cc4)C3=O)C(c3ccc(Cl)cc3)C2)cc1 (configuration not stated) | 62.8 | 70.4 | 40.2 | 2.5 | –
COc1ccc(C2CC(c3ccccc3)=NN2/C=C2\SC(=S)N(Cc3ccco3)C2=O)cc1 (configuration not stated) | 37.9 | 67.3 | 46.6 | – | –
